# Published values collected from several papers.
# Each line is one published result; the experiments were not run side by side.
# AChE: AChE (Phlebotomus papatasi, UniProt M1F887)
# M-phase phosphoprotein 8 chromodomain: M-phase phosphoprotein 8, chromodomain (Homo sapiens, UniProt Q99549)
# ESR1: Estrogen receptor (ESR1, Homo sapiens, UniProt P03372)
SMILES,target,test,quantity,result
CC[n+]1c(-c2ccccc2)c2cc(N)ccc2c2ccc(N)cc21,AChE,"enzyme activity, inhibitor",IC50,14100 nM
CCN(CCCC[C@H](NC(=O)[C@H](CC(C)C)NC(=O)[C@H](C)NC(=O)[C@H](Cc1ccccc1)NC(=O)c1ccncc1)C(=O)N[C@@H](CO)C(N)=O)C(C)C,M-phase phosphoprotein 8 chromodomain,"cell-free assay, TR-FRET",IC50,990 nM
O=c1c2ccccc2[se]n1-c1ccccc1,"Leucine-rich repeat serine/threonine-protein kinase 2 (LRRK2, Homo sapiens, UniProt Q5S007, G2019S)","enzyme activity, inhibitor, radiometric",IC50,1860 nM
C[C@H]1CCC[C@H](O)CCC/C=C/c2cc(O)cc(O)c2C(=O)O1,ESR1,"reporter gene, agonist, luciferase",EC50,0.13 nM
c1cc[c]([Sn]([c]2ccccc2)[c]2ccccc2)cc1,"Peroxisome proliferator-activated receptor gamma (Pparg, Mus musculus, UniProt P37238)","reporter gene, agonist, luciferase",EC50,70 nM
CCN(CCCC[C@H](NC(=O)[C@H](CC(C)C)NC(=O)[C@H](C)NC(=O)[C@H](Cc1ccccc1)NC(=O)c1ccc(Br)c(N)c1)C(=O)N[C@@H](CO)C(N)=O)C(C)C,M-phase phosphoprotein 8 chromodomain,"cell-free assay, TR-FRET",IC50,290 nM
Clc1ccc(Cl)c(-c2ccccc2Cl)c1,ESR1,"reporter gene, agonist, luciferase",EC50,9000 nM
COc1cc2c3cc1Oc1cc(ccc1O)C[C@@H]1c4c(cc(OC)c(O)c4Oc4ccc(cc4)C[C@@H]3N(C)CC2)CC[N+]1(C)C,AChE,"enzyme activity, inhibitor",IC50,38900 nM
Clc1ccc(-c2ccccc2Cl)cc1,ESR1,"reporter gene, agonist, luciferase",EC50,20000 nM
N[C@@H](Cc1ccc(O)cc1)C(=O)O,"Iodotyrosine deiodinase (Haliscomenobacter hydrossis, UniProt F4KU78)","binding, fluorescence",Kd,> 1.2 mM
CCN(CCCC[C@H](NC(=O)[C@H](CC(C)C)NC(=O)[C@H](C)NC(=O)[C@H](Cc1cccnc1)NC(=O)c1cccnc1)C(=O)N[C@@H](CO)C(N)=O)C(C)C,M-phase phosphoprotein 8 chromodomain,"cell-free assay, TR-FRET",IC50,1800 nM
Oc1ccc(-c2cc(Cl)ccc2Cl)c(Cl)c1,ESR1,"reporter gene, agonist, luciferase",EC50,200 nM
CCN(CCCC[C@H](NC(=O)[C@H](CC(C)C)NC(=O)[C@H](C)NC(=O)[C@H](Cc1ccccc1)NC(=O)c1ccoc1)C(=O)N[C@@H](CO)C(N)=O)C(C)C,M-phase phosphoprotein 8 chromodomain,"cell-free assay, TR-FRET",IC50,1200 nM
CCCC[C@@H](NC(=O)[C@@H](N)Cc1c(C)cc(O)cc1C)C(=O)NCC(=O)N[C@@H](Cc1ccc(F)cc1)C(=O)N(C)CCC[C@@]1(c2ccc(F)cc2)OCc2cc(C#N)ccc21,"Alpha-2C adrenergic receptor (ADRA2C, Homo sapiens, UniProt P18825)","ligand displacement, radioligand",Ki,280 nM
